Assays:
enterovirus D68 = assay: Antiviral activity against enterovirus D68 US/MO/14-18947 infected in human RD cells assessed as reduction in virus induced cytopathic effect by neutral red staining based CPE assay; assay type: functional, organism-based; conditions: Enterovirus D, US/MO/14-18947, RD
Procedure, shortened: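 RD cells seeded overnight to ~90% confluency, washed with PBS containing Mg/Ca, infected with virus in DMEM/2% FBS/30 mM MgCl2 for at least 1 h at 33 °C, then compound added. Cells stained with 66 μg/mL neutral red for 2 h; uptake read at 540 nm. EC50 from dose-response fit; mean ± SD of two independent experiments, three repeats each.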

[1] = Cytotoxicity against human RD cells assessed as reduction in cell viability by neutral red staining based CPE assay; assay type: toxicity; conditions: RD cells
Procedure, shortened: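 Uninfected RD cells, grown overnight to ~90% confluency, treated with compound under otherwise the same handling as the antiviral assay. Viability by neutral red uptake (66 μg/mL, 2 h, absorbance 540 nm). CC50 from best-fit dose-response curve; mean ± SD of two independent experiments, three repeats each.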

[2] = Inhibition of Enterovirus D68 US/KY/14-18953 2A protease expressed in Escherichia coli BL21(DE3) using Dabcyl-KIRIVNT/GPGEGGE-Edans as substrate incubated for 2 hrs by FRET assay

Row | Structure (SMILES) | EC50 (enterovirus D68) | CC50 [1] | IC50 [2]
1 | CC(C)C[C@H](NC(=O)[C@@H]1[C@H]2CCC[C@H]2CN1C(=O)[C@@H](NC(=O)CC12CC3CC(CC(C3)C1)C2)C(C)(C)C)C(=O)C(=O)NC1CC1 | 260 nM | 26300 nM | 260 nM
2 | CC(C)(C)[C@H](NC(=O)CC12CC3CC(CC(C3)C1)C2)C(=O)N1C[C@@H]2CCC[C@@H]2[C@H]1C(=O)NC1(C(=O)C(=O)NC2CC2)CCC1 | 3230 nM | > 150000 nM | 4810 nM
3 | CC(C)(C)[C@H](NC(=O)CC12CC3CC(CC(C3)C1)C2)C(=O)N1C[C@@H]2CCC[C@@H]2[C@H]1C(=O)N[C@@H](Cc1ccsc1)C(=O)C(=O)NC1CC1 | 240 nM | 28200 nM | 120 nM
4 | CCC[C@H](NC(=O)[C@@H]1[C@H]2CCC[C@H]2CN1C(=O)[C@@H](NC(=O)OCc1ccccc1)C(C)(C)C)C(=O)C(=O)NC1CC1 | 2900 nM | > 150000 nM | 760 nM
5 | CCC[C@H](NC(=O)[C@@H]1[C@H]2CCC[C@H]2CN1C(=O)[C@@H](NC(=O)CC1CCC(F)(F)CC1)C(C)(C)C)C(=O)C(=O)NC1CC1 | 750 nM | > 50000 nM | 140 nM
6 | CCC[C@H](NC(=O)[C@@H]1[C@H]2CCC[C@H]2CN1C(=O)[C@@H](NC(=O)Cc1ccccc1)C(C)(C)C)C(=O)C(=O)NC1CC1 | 1970 nM | > 150000 nM | 250 nM
7 | CC(C)(C)[C@H](NC(=O)[C@@H]1[C@H]2CCC[C@H]2CN1C(=O)[C@@H](NC(=O)CC12CC3CC(CC(C3)C1)C2)C(C)(C)C)C(=O)C(=O)NC1CC1 | > 30000 nM | > 150000 nM | > 20000 nM
8 | CCC[C@H](NC(=O)[C@@H]1[C@H]2CCC[C@H]2CN1C(=O)[C@@H](NC(=O)NC(C)(C)C)C(C)(C)C)C(=O)C(=O)NC1CC1 | – | – | 1160 nM
9 | CC(C)(C)[C@H](NC(=O)CC12CC3CC(CC(C3)C1)C2)C(=O)N1C[C@@H]2CCC[C@@H]2[C@H]1C(=O)N[C@H](C(=O)C(=O)NC1CC1)c1ccccc1 | 570 nM | 35800 nM | 230 nM
10 | CC(C)(C)Oc1ccc(C[C@H](NC(=O)[C@@H]2[C@H]3CCC[C@H]3CN2C(=O)[C@@H](NC(=O)CC23CC4CC(CC(C4)C2)C3)C(C)(C)C)C(=O)C(=O)NC2CC2)cc1 | 1730 nM | 9790 nM | 180 nM
11 | CCC[C@@H](C#N)NC(=O)[C@@H]1[C@H]2CCC[C@H]2CN1C(=O)[C@@H](NC(=O)CC12CC3CC(CC(C3)C1)C2)C(C)(C)C | 3920 nM | > 150000 nM | 1320 nM
12 | CCC[C@H](NC(=O)[C@@H](NC(=O)[C@@H](NC(=O)CC12CC3CC(CC(C3)C1)C2)C(C)(C)C)C1CCCCC1)C(=O)C(=O)NC1CC1 | > 1840 nM | 1840 nM | –
13 | CCC[C@H](NC(=O)[C@@H]1[C@H]2CCC[C@H]2CN1C(=O)[C@@H](NC(=O)CC1CCCCC1)C(C)(C)C)C(=O)C(=O)NC1CC1 | 380 nM | > 150000 nM | 90 nM
14 | CCC[C@H](NC(=O)[C@@H]1[C@H]2CCC[C@H]2CN1C(=O)[C@@H](NC(=O)NC12CC3CC(CC(C3)C1)C2)C(C)(C)C)C(=O)C(=O)NC1CC1 | 700 nM | 42200 nM | 160 nM
15 | CCC[C@H](NC(=O)[C@@H]1[C@H]2CCC[C@H]2CN1C(=O)[C@@H](NC(=O)CC1CCCC1)C(C)(C)C)C(=O)C(=O)NC1CC1 | 700 nM | > 150000 nM | 100 nM
16 | CC(C)(C)[C@H](NC(=O)CC12CC3CC(CC(C3)C1)C2)C(=O)N1C[C@@H]2CCC[C@@H]2[C@H]1C(=O)N[C@@H](Cc1ccc(F)cc1)C(=O)C(=O)NC1CC1 | 190 nM | 14100 nM | 150 nM

Row | Structure (SMILES) | EC50 (enterovirus D68) | CC50 [1] | IC50 [2]
17 | CCC[C@H](NC(=O)[C@H](CC1CCCCC1)NC(=O)[C@@H](NC(=O)CC12CC3CC(CC(C3)C1)C2)C(C)(C)C)C(=O)C(=O)NC1CC1 | > 290 nM | 290 nM | –
18 | COC[C@H](NC(=O)[C@@H]1[C@H]2CCC[C@H]2CN1C(=O)[C@@H](NC(=O)CC12CC3CC(CC(C3)C1)C2)C(C)(C)C)C(=O)C(=O)NC1CC1 | 2290 nM | 23200 nM | 120 nM
19 | CCC[C@H](NC(=O)[C@@H]1[C@H]2CCC[C@H]2CN1C(=O)[C@@H](NC(=O)CC1C2CC3CC(C2)CC1C3)C(C)(C)C)C(=O)C(=O)NC1CC1 (some centres not stated) | 180 nM | > 150000 nM | 120 nM
20 | CCC[C@H](NC(=O)[C@@H]1[C@H]2CCC[C@H]2CN1C(=O)[C@@H](NC(=O)[C@@H](NC(=O)OCc1ccccc1)C1CCCCC1)C(C)(C)C)C(=O)C(=O)NC1CC1 | 830 nM | > 150000 nM | 360 nM
21 | CC(C)(C)[C@H](NC(=O)CC12CC3CC(CC(C3)C1)C2)C(=O)N1C[C@@H]2CCC[C@@H]2[C@H]1C(=O)N[C@H](C(=O)C(N)=O)C1CCCCC1 | 140 nM | > 150000 nM | 190 nM
22 | CCC[C@H](NC(=O)[C@@H]1[C@H]2CCC[C@H]2CN1C(=O)[C@@H](NC(C)=O)C(C)(C)C)C(=O)C(=O)NC1CC1 | 4650 nM | > 150000 nM | 940 nM
23 | CCC[C@H](NC(=O)[C@@H]1[C@H]2CCC[C@H]2CN1C(=O)[C@@H](NC(=O)/C=C/c1ccccc1)C(C)(C)C)C(=O)C(=O)NC1CC1 | 3990 nM | > 150000 nM | 760 nM
24 | CC(C)(C)[C@H](NC(=O)CC12CC3CC(CC(C3)C1)C2)C(=O)N1C[C@@H]2CCC[C@@H]2[C@H]1C(=O)N[C@H](C(=O)C(=O)NC1CC1)c1ccc(F)cc1 | 780 nM | 24100 nM | 350 nM
25 | CC(C)[C@H](NC(=O)[C@@H]1[C@H]2CCC[C@H]2CN1C(=O)[C@@H](NC(=O)CC12CC3CC(CC(C3)C1)C2)C(C)(C)C)C(=O)C(=O)NC1CC1 | 160 nM | > 150000 nM | 90 nM
26 | CC(C)(C)[C@H](NC(=O)CC12CC3CC(CC(C3)C1)C2)C(=O)N1C[C@@H]2CCC[C@@H]2[C@H]1C(=O)N[C@@H](Cc1c[nH]c2ccccc12)C(=O)C(=O)NC1CC1 | 280 nM | > 150000 nM | 180 nM
27 | CC(C)(C)[C@H](NC(=O)CC12CC3CC(CC(C3)C1)C2)C(=O)N1C[C@@H]2CCC[C@@H]2[C@H]1C(=O)N[C@@H](Cc1ccc(F)cc1)C(=O)c1nc2ccccc2s1 | > 30000 nM | > 150000 nM | > 20000 nM
28 | CC(C)(C)[C@H](NC(=O)CC12CC3CC(CC(C3)C1)C2)C(=O)N1C[C@@H]2CCC[C@@H]2[C@H]1C(=O)N[C@@H](CC1CC1)C(=O)C(=O)NC1CC1 | 230 nM | 34900 nM | 140 nM
29 | CCC[C@H](NC(=O)[C@@H]1[C@H]2CCC[C@H]2CN1C(=O)OCc1ccccc1)C(=O)C(=O)NC1CC1 | 25900 nM | > 150000 nM | 4350 nM
30 | CCC[C@H](NC(=O)[C@@H]1[C@H]2CCC[C@H]2CN1C(=O)[C@@H](NC(=O)CC12CC3CC(CC(O)(C3)C1)C2)C(C)(C)C)C(=O)C(=O)NC1CC1 | 1850 nM | > 150000 nM | 400 nM
31 | CC(C)(C)[C@H](NC(=O)CC12CC3CC(CC(C3)C1)C2)C(=O)N1C[C@@H]2CCC[C@@H]2[C@H]1C(=O)NC1(C(=O)C(=O)NC2CC2)CCCCC1 | 1010 nM | > 150000 nM | 740 nM
32 | CC(C)(C)[C@H](NC(=O)NC12CC3CC(CC(C3)C1)C2)C(=O)N1C[C@@H]2CCC[C@@H]2[C@H]1C(=O)N[C@@H](Cc1ccc(F)cc1)C(=O)C(=O)NC1CC1 | 350 nM | 21300 nM | 160 nM

— ChEMBL document CHEMBL5370639, “Structure-Based Lead Optimization of Enterovirus D68 2A Protease Inhibitors” (J Med Chem, 2023)
